Calls of active or inactive are those of the source. The rule behind the calls is not given here.
Experiments:
[1] = target: T1, Type-2 angiotensin II receptor (Homo sapiens) (UniProt P50052); test: Antagonist activity against AT2 receptor (unknown origin) expressed in NG108-15 cells assessed as reduction in angiotension-2-induced neurite outgrowth at 10 nM after 3 days by phase contrast microscopy; format: cell-based
T1 sequence (whole entry): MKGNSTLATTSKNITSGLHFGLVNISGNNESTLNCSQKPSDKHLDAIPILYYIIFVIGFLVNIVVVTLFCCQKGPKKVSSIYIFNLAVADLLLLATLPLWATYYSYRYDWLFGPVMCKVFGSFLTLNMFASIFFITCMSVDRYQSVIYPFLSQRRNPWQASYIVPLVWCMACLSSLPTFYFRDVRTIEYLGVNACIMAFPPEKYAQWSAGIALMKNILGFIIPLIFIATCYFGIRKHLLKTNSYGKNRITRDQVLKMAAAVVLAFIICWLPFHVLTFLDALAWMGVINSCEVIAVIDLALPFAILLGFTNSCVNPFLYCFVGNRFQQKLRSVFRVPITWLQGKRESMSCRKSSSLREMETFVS
Method in brief: (§1)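 Undifferentiated NG108-15 cells were plated at 3.6×10^4 cells per 35 mm dish and cultured 3 days with agent alone, or with 10 μM PD 123,319 or 100 nM Ang II. Phase-contrast micrographs were taken. A cell with at least one neurite longer than its cell body scored positive, expressed as percent of total cells counted (at least 400). Two-way ANOVA.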

[2] = target: T1, Type-2 angiotensin II receptor (Homo sapiens); test: Agonist activity at AT2 receptor (unknown origin) expressed in NG108-15 cells assessed as induction of neurite outgrowth at 10 nM after 3 days by phase contrast microscopy; format: cell-based; method in brief: as §1
[3] = target: T1, Type-2 angiotensin II receptor (Homo sapiens); test: Agonist activity at AT2 receptor (unknown origin) expressed in NG108-15 cells assessed as induction of neurite outgrowth at 100 nM after 3 days by phase contrast microscopy; format: cell-based; method in brief: as §1
[4] = Binding affinity to AT2 receptor (unknown origin)
[5] = target: T2, Type-1 angiotensin II receptor A (Rattus norvegicus, UniProt P25095); test: Displacement of [125I]-Ang II from AT1 receptor in rat liver membranes after 2 hrs by gamma-counting method; format: cell membranes, Membrane
T2 sequence (P25095 whole entry): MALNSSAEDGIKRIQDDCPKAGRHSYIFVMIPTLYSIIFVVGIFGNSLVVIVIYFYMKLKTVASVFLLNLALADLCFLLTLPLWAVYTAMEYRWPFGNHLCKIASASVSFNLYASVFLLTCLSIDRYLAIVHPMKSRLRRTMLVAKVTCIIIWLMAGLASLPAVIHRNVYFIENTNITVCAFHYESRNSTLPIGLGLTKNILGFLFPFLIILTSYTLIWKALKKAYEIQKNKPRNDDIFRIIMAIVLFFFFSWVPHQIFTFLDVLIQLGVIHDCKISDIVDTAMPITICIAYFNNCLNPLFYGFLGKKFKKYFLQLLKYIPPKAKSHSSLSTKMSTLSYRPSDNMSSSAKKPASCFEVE

[6] = target: T1, Type-2 angiotensin II receptor (Homo sapiens); test: Agonist activity at AT2 receptor (unknown origin) expressed in NG108-15 cells assessed as induction of neurite outgrowth at 10 nM after 3 days in presence of 10 uM AT2 receptor antagonist PD 123,319 by phase contrast microscopy; format: cell-based; method in brief: as §1
[7] = target: T1, Type-2 angiotensin II receptor (Homo sapiens); details: NG108-15, 10 uM
[8] = target: T3, Type-1 angiotensin II receptor (Homo sapiens, UniProt P30556); test: Displacement of [125I]-[Sar1,Leu8]angiotensin II from human AT1 receptor expressed in african green monkey COS7 cells; format: cell-based, COS-7
T3 sequence (P30556 whole entry): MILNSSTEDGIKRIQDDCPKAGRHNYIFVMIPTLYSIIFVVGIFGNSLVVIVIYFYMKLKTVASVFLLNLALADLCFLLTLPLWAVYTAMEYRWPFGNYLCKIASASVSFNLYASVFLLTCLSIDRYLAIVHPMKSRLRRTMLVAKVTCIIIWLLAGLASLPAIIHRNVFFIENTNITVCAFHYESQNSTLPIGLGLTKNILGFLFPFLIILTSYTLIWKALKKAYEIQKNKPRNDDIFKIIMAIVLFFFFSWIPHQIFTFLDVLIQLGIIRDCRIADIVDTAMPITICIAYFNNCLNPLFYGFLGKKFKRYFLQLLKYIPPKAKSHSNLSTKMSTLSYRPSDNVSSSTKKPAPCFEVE

Row | Activity [2] | Activity [6] | SMILES | further results
1 | inactive | – | CCCCOC(=O)NS(=O)(=O)c1ccc(CC(C)C)cc1-c1cccc(Cn2ccnc2)c1 | inhibition [1]: Active; Activity [3]: inactive
2 | – | – | CCCCOC(=O)NS(=O)(=O)c1ccc(CCC)cc1-c1ccc(Cn2c(CC)nc3c(C)cc(C)nc32)cc1 | IC50 [4]: 4.2 nM
3 | – | – | CCCCOC(=O)NS(=O)(=O)c1sc(CC(C)C)cc1-c1ccc(Cn2ccnc2)cc1 [BULOXIBUTID] | Ki [5]: > 10000 nM
4 | Active | inactive | CCCCOC(=O)NS(=O)(=O)c1cc(CC(C)C)ccc1-c1cccc(Cn2ccnc2)c1 | –
5 | Active | inactive | CCCCOC(=O)NS(=O)(=O)c1ccc(CC(C)C)cc1-c1ccc(Cn2ccnc2)cc1 | –
6 | – | – | Cc1cc(Cn2cnc3c2C[C@@H](C(=O)O)N(C(=O)C(c2ccccc2)c2ccccc2)C3)ccc1N(C)C | inhibition [7]: Active
7 | Active | inactive | CCCCOC(=O)NS(=O)(=O)c1cc(CC(C)C)ccc1-c1ccc(Cn2ccnc2)cc1 | –
8 | – | – | CCCCOC(=O)NS(=O)(=O)c1ccc(CC(C)C)cc1-c1ccc(Cn2c(CC)nc3c(C)cc(C)nc32)cc1 | IC50 [4]: 0.7 nM; IC50 [8]: 2.1 nM
